The values below come from ChEMBL document CHEMBL1139491 (J Med Chem, 2005).

In assay [1] the test system is T47D. Kind of assay: Tested for cytotoxicity towards T47D cell line (human breast cancer). Type of assay: functional, cell-based.
Assay [2] addresses T1, Estrogen receptor (Homo sapiens, UniProt P03372).
T1 sequence (P03372 whole entry): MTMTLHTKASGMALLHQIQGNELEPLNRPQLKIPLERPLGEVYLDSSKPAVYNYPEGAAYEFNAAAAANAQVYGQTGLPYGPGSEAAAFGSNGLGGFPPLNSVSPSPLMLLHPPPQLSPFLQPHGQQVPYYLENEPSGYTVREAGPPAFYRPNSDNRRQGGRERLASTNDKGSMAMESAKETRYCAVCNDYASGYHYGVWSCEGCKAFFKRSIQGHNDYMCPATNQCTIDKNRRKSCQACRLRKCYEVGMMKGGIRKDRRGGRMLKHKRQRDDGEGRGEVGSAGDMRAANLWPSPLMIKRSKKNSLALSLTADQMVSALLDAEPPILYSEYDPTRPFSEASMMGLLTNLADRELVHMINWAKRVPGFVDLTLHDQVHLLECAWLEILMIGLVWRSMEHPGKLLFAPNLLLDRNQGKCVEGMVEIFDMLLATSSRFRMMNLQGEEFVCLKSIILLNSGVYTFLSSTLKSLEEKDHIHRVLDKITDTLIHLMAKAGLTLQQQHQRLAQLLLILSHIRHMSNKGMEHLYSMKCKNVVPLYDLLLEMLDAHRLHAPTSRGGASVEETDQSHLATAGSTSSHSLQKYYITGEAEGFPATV
The assay is described as follows: Binding affinity for estrogen receptor (ER) alpha of MCF-7 cell cytosol incubated with 2 nM [3H]estradiol. The assay is classed as cell-based. The method, boiled down:
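Cytosol from MCF-7 cells, which express only the ERα isoform, incubated with 2 nM [3H]-estradiol and unlabeled ligand at eight concentrations from 10 nM to 10 µM. IC50 derived by iterative curve fitting, and Ki calculated using a Kd of 0.1 nM.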

For assay [3], the system named is MCF7. The assay is described as follows: Tested for cytotoxicity towards MCF-7 cell line (human breast cancer). The assay is classed as functional, cell-based.
Assay [4] concerns the target T2, Aryl hydrocarbon receptor (Oryctolagus cuniculus, UniProt O02747).
T2 sequence (O02747 whole entry): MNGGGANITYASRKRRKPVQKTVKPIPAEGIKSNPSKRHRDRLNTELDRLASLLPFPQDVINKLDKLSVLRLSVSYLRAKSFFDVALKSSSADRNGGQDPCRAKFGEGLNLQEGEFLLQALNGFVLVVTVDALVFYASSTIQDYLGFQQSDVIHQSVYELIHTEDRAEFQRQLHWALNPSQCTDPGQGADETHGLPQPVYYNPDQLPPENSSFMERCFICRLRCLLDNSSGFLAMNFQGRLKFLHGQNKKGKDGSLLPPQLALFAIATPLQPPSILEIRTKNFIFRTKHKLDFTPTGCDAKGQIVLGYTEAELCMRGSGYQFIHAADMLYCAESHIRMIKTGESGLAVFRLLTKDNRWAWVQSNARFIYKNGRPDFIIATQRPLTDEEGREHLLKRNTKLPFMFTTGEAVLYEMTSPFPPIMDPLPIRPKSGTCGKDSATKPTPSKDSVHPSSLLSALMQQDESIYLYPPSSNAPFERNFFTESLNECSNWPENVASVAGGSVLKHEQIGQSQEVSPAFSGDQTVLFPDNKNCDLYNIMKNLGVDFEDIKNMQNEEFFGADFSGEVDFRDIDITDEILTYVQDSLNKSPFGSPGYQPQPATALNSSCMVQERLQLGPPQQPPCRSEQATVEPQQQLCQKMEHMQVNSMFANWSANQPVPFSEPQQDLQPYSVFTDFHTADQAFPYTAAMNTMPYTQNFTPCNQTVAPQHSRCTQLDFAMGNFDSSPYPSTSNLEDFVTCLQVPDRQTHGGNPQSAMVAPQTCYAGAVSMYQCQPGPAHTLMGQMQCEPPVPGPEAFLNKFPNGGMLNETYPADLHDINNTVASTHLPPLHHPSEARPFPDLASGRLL
Kind of assay: Binding affinity for aryl hydrocarbon receptor (AhR) of rabbit liver cytosol incubated with 0.2 nM [3H]-TCDD; Antagonist. In short, it runs like this: (§1)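 Rabbit liver cytosol incubated with 0.2 nM [3H]-TCDD plus unlabeled ligand at 12 concentrations spanning 0.1 nM to 1 µM. Competitive displacement measured, and IC50 obtained by iterative curve fitting.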

For assay [5], the system named is A549. Kind of assay: Tested for cytotoxicity towards A549 cell line (human lung carcinoma). Type of assay: functional, cell-based.
Assay [6] concerns MCF7. Kind of assay: Tested for cytotoxicity towards MCF-7 cell line (human breast cancer); Not active. The assay is classed as functional, cell-based.
The subject of assay [7] is T47D. Kind of assay: Tested for cytotoxicity towards T47D cell line (human breast cancer); Not active. Type of assay: functional, cell-based.
In assay [8] the test system is A549. The assay is described as follows: Tested for cytotoxicity towards A549 cell line (human lung carcinoma); Not active. The assay is classed as functional, cell-based.
Assay [9] concerns the target T2, Aryl hydrocarbon receptor. Kind of assay: Binding affinity for aryl hydrocarbon receptor (AhR) of rabbit liver cytosol incubated with 0.2 nM [3H]-TCDD; Agonist. The method, boiled down: as §1
Assay [10] has as its target T1, Estrogen receptor. The assay is described as follows: Binding affinity for estrogen receptor (ER) alpha of MCF-7 cell cytosol incubated with 2 nM [3H]estradiol; Agonist. The assay is classed as cell-based. In short, it runs like this:
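ERα-only cytosol from MCF-7 cells, incubated with 2 nM [3H]-estradiol and eight concentrations (10 nM–10 µM) of unlabelled ligand. IC50 came from iterative curve fitting, and Ki was calculated using Kd 0.1 nM. Agonist status: stimulation of ERE-driven luciferase in MELN reporter cells after 8 h, with or without 1 nM 17β-estradiol; luciferase activity was the read-out.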

Molecules are shown by their SMILES.

Regarding `CCCCOc1ccc(/C=C/c2cc(OC)cc(OC)c2)cc1`, the Concentration in assay [1], in assay [3] and in [5] was > 10 µM each time. In addition, the Ki in [2] is > 100000 nM; in [4] it was 20 nM.

`FC(F)(F)c1cccc(/C=C\c2cc(Cl)cc(Cl)c2)c1`: the Concentration in assay [6], in assay [7] and in assay [8] was > 10 µM each time. The Ki in assay [2] is > 100000 nM; in [4], 19 nM.

Take `COc1ccc(/C=C\c2cc(F)cc(F)c2)cc1`: the Concentration in assay [6], in [7] and in [8] was > 10 µM in each case. Besides, the Ki is > 100000 nM in [2] and 22 nM in [4].

`FC(F)(F)c1ccc(/C=C\c2cc(C(F)(F)F)cc(C(F)(F)F)c2)cc1`: the Concentration in assay [6], in assay [7] and in [8] was > 10 µM in each case. The inhibition constant (Ki) was > 100000 nM in assay [2] and 60 nM in assay [4].

Consider `COc1ccc(/C=C/c2cc(Cl)cc(Cl)c2)cc1`, for which the Concentration in assay [6], in assay [7] and in assay [8] was > 10 µM in each case. The inhibition constant (Ki) in assay [2] was > 100000 nM; in assay [4], 1.4 nM.

In the case of `COc1cc(/C=C/c2ccc(F)cc2)cc(OC)c1`, the Concentration in assay [1], in [3] and in [5] was > 10 µM each time. The Ki is > 100000 nM in assay [2] and 3.1 nM in assay [4].

Consider `FC(F)(F)c1ccc(/C=C\c2cc(Cl)cc(Cl)c2)cc1`, for which the Concentration in assay [6], in assay [7] and in [8] was > 10 µM throughout. Further, the Ki in assay [2] was > 100000 nM; in [4] it was 14 nM.

Turning to `FC(F)(F)c1ccc(/C=C/c2cc(Cl)cc(Cl)c2)cc1`, the Concentration in assay [6], in [7] and in [8] was > 10 µM throughout. The Ki in assay [9] was 0.2 nM; in [2], > 100000 nM.

In the case of `COc1ccc(/C=C/c2cc(F)cc(F)c2)cc1`, the Concentration in [6], in [7] and in assay [8] was > 10 µM each time. In addition, the figures for the inhibition constant (Ki) in assay [2] and in assay [4] were > 100000 nM and 9.2 nM, respectively.

`Oc1ccc(/C=C/c2cc(O)cc(O)c2)cc1` [RESVERATROL] showed a Ki in assay [10] of 785 nM.

As to `COc1cccc(/C=C/c2cc(Cl)cc(Cl)c2)c1`, the Concentration in assay [6], in assay [7] and in assay [8] was > 10 µM each time. The Ki was > 100000 nM in [2] and 5.7 nM in assay [4].

As for `COc1ccc(/C=C/c2cc(OC)cc(OC)c2)cc1` [TRISMETHOXYRESVERATROL], the Concentration in assay [1], in assay [3] and in assay [5] was < 100 µM throughout. In addition, the Ki was 7.7 nM in assay [4] and 261 nM in [10].

As for `CCOc1ccc(/C=C/c2cc(OC)cc(OC)c2)cc1`, the Concentration in assay [1], in assay [3] and in assay [5] was < 0.1 µM throughout. For the same compound, the figures for the Ki in assay [4] and in assay [10] were 5 nM and 381 nM, respectively.

As for `FC(F)(F)c1cccc(/C=C/c2cc(Cl)cc(Cl)c2)c1`, the Concentration in assay [6], in assay [7] and in assay [8] was > 10 µM throughout. Also, the Ki in assay [2] is > 100000 nM; in assay [4], 6.8 nM.

Take `FC(F)(F)c1ccc(/C=C/c2cc(C(F)(F)F)cc(C(F)(F)F)c2)cc1`: the Concentration in [6], in assay [7] and in [8] was > 10 µM throughout. Moreover, the Ki in [2] is > 100000 nM; in assay [4], 2.1 nM.

On to `COc1ccc(/C=C\c2cc(OC)cc(OC)c2)cc1` [8Z-3,4',5-TRIMETHOXYSTILBENE], for which the results for the Ki in assay [4] and in [10] were 75 nM and 132 nM, respectively.

For `COc1cc(/C=C\c2ccc(F)cc2)cc(OC)c1`, the Concentration in assay [1], in assay [3] and in [5] was > 10 µM in each case. The Ki was > 100000 nM in [2] and 96 nM in assay [4].

Take `Clc1ccc(/C=C/c2cc(Cl)cc(Cl)c2)cc1`: the Concentration in [6], in assay [7] and in [8] was > 10 µM each time. In addition, the Ki in assay [2] was > 100000 nM; in assay [4], 1.2 nM.

For the compound `Fc1ccc(/C=C\c2cc(F)cc(F)c2)cc1`, the Concentration in assay [6], in assay [7] and in [8] was > 10 µM each time. Also, the Ki in [2] was > 100000 nM; in assay [4], 63 nM.

Turning to `CCCCOc1ccc(/C=C\c2cc(OC)cc(OC)c2)cc1`, the Ki is > 100000 nM in [2] and 43 nM in [4].

Regarding `Clc1ccc(/C=C\c2cc(Cl)cc(Cl)c2)cc1`, the Concentration in assay [1], in [3] and in [5] was < 100 µM throughout. Besides, the Ki in assay [2] was > 100000 nM; in assay [4], 13 nM.

For `Fc1ccc(/C=C/c2cc(F)cc(F)c2)cc1`, the Concentration in assay [6], in assay [7] and in assay [8] was > 10 µM each time. For the same compound, the Ki in assay [2] is > 100000 nM; in assay [4], 3.8 nM.

Regarding `CCOc1ccc(/C=C\c2cc(OC)cc(OC)c2)cc1`, the Concentration in assay [1], in [3] and in [5] was < 0.1 µM in each case. In addition, the figures for the Ki in [4] and in [10] were 65 nM and 136 nM, respectively.

For `COc1ccc(/C=C\c2cc(Cl)cc(Cl)c2)cc1`, the Concentration in assay [6], in assay [7] and in assay [8] was > 10 µM throughout. For the same compound, the Ki is > 100000 nM in assay [2] and 12 nM in assay [4].

Regarding `COc1cccc(/C=C\c2cc(Cl)cc(Cl)c2)c1`, the Concentration in [6], in assay [7] and in [8] was > 10 µM throughout. The Ki in assay [2] was > 100000 nM; in [4], 24 nM.
